target: Integrin alpha-IIb/beta-3 (Homo sapiens, UniProt P05106+P08514); test: Inhibition of aggregation of human gel-purified platelets (GPIIbIIIa GPP); format: functional
Method in brief: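 Human platelets from healthy-volunteer platelet-rich plasma were gel-purified on sepharose and used at 2×10^8 platelets/mL with 1 mM CaCl2 and 1 mg/mL fibrinogen. Aggregation was measured with or without compound at several concentrations and IC50 calculated. Values are single determinations.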

Sequence of Integrin alpha-IIb/beta-3 (P05106 27-788 limits assumed): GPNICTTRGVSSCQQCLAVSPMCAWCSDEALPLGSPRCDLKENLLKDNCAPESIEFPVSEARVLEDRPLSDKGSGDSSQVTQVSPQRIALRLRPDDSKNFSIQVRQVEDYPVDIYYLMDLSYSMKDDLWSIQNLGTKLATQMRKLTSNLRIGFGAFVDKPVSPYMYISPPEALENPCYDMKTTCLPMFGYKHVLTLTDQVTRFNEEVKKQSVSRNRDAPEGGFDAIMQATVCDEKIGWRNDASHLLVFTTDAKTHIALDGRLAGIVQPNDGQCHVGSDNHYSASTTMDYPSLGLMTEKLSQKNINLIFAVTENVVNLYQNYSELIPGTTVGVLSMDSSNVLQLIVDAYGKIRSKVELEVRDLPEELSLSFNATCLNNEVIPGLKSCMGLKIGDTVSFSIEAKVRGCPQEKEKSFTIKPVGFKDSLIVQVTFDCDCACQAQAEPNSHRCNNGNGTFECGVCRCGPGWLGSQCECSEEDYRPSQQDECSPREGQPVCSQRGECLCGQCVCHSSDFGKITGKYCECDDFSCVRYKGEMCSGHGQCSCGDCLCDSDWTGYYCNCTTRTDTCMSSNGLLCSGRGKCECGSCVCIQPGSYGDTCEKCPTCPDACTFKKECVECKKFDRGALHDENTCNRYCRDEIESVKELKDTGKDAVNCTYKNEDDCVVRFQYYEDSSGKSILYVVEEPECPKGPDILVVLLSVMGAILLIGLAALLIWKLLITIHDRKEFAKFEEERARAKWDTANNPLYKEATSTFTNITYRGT
Sequence of Integrin alpha-IIb/beta-3 (P08514 32-887 limits assumed): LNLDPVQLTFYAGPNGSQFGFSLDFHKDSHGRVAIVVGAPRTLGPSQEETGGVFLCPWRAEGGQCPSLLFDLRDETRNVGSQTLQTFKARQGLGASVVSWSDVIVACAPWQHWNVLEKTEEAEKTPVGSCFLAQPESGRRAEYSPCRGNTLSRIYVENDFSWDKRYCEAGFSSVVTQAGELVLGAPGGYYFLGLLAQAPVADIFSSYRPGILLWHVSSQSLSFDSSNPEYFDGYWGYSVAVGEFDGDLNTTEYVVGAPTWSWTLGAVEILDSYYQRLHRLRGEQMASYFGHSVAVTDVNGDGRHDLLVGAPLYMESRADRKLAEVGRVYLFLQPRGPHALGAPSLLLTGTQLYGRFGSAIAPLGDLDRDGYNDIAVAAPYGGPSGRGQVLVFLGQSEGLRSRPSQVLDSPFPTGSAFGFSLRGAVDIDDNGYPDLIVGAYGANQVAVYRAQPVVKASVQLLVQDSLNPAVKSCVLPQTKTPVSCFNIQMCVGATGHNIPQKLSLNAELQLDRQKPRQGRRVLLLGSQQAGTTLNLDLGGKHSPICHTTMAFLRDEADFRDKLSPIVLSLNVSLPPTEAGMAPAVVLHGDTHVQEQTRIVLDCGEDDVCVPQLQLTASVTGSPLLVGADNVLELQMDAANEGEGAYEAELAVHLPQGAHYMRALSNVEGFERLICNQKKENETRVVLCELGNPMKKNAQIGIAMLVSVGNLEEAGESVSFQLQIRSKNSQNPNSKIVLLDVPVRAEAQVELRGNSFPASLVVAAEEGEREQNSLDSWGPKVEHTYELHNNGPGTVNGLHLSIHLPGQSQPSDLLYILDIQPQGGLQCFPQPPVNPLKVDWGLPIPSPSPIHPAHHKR
Sequence of Integrin alpha-IIb/beta-3 (P08514 891-1039 limits assumed): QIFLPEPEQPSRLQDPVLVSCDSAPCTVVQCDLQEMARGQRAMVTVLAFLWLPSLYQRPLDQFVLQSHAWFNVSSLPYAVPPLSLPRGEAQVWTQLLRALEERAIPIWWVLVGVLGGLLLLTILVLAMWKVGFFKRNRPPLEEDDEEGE

IC50 [µM]	Compound
61	Cc1cc(C)c(S(=O)(=O)N[C@@H](CNC(=O)C2=NOC(CCCC(=O)Nc3ncc[nH]3)C2)C(=O)O)c(C)c1 (some centres undefined)

target: T1, Integrin alpha-V/beta-3 (Homo sapiens, UniProt P05106+P06756); test: Inhibition of Vitronectin receptor (alpha V beta 3) binding; format: protein-complex assay
T1 sequence (P05106 27-788 limits assumed): as the sequence (P05106 27-788 limits assumed) above
T1 sequence (P06756 31-889 limits assumed): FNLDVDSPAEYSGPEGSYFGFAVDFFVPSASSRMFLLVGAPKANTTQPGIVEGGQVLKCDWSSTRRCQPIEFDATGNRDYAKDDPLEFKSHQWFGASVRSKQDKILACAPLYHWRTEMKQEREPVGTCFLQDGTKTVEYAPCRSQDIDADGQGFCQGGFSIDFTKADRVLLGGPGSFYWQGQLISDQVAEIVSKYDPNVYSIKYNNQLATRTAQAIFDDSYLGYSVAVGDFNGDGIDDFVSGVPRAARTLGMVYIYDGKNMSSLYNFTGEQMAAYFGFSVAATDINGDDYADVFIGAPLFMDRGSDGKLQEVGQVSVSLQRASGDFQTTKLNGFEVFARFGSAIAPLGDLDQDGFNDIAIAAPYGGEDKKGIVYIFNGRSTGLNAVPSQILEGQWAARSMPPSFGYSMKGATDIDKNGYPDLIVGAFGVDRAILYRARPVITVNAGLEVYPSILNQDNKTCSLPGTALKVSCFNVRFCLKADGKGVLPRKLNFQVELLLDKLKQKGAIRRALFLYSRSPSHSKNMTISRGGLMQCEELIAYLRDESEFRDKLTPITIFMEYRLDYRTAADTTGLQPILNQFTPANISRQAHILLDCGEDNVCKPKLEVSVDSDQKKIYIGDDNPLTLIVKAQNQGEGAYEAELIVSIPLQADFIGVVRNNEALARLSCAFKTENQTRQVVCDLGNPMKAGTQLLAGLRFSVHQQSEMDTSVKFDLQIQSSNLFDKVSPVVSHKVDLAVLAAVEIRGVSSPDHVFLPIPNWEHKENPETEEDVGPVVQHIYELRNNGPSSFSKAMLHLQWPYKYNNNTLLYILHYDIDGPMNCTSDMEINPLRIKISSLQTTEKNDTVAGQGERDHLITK
T1 sequence (P06756 891-1048 limits assumed): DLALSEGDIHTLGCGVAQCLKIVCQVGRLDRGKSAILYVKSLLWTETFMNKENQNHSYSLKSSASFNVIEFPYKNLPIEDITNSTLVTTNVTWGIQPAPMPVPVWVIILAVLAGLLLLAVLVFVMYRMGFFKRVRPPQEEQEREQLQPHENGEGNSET

IC50 [nM]	Compound
< 0.1	Cc1cc(C)c(S(=O)(=O)N[C@@H](CNC(=O)c2cccc3c2cnn3CCCNc2ncc[nH]2)C(=O)O)c(C)c1
1500	O=C(N[C@H](CNC(=O)c1ccc2cnn(CCCNC3=NCCN3)c2c1)C(=O)O)OCc1ccccc1
250	O=C(N[C@@H](CNC(=O)c1ccc2c(cnn2CCCCNC2=NCCN2)c1)C(=O)O)OCc1ccccc1
25	O=C(N[C@H](CNC(=O)c1ccc2cn(CCCNC3=NCCN3)nc2c1)C(=O)O)OCc1ccccc1
3.8	O=C(N[C@@H](CNC(=O)c1ccc2c(cnn2CCCNC2=NCCN2)c1)C(=O)O)OCc1ccccc1

The next lines start with the compound.

Compound	IC50 [nM]
O=C(N[C@@H](CNC(=O)c1ccc2c(cnn2CCNC2=NCCN2)c1)C(=O)O)OCc1ccccc1	51
O=C(N[C@@H](CNC(=O)c1ccc2nn(CCCNC3=NCCN3)cc2c1)C(=O)O)OCc1ccccc1	55
O=C(N[C@@H](CNC(=O)c1cccc2c1cnn2CCCNC1=NCCN1)C(=O)O)OCc1ccccc1	7.3

target: T1, Integrin alpha-V/beta-3; test: Inhibitory activity against beta-3-transfected 293 cells using alpha-V beta-3 antagonism assay; format: functional, cell-based, HEK293
Method in brief: (§1)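 Fibrinogen-coated plates were blocked with BSA in PBS. HEK293 cells expressing human β3 subunit were preincubated 15 min at 37 °C with or without compound, then allowed to adhere for 60 min. Nonadherent cells were washed off with PBS, adherent cells lysed, and β-galactosidase activity read. IC50 was derived from standard curves and reported ± SEM.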

IC50 [nM]	Compound
> 1000	CC(C)CCC(=O)N[C@@H](CNC(=O)c1ccc2c(cnn2CCCNc2ccccn2)c1)C(=O)O
4.7	O=C(NC[C@H](NS(=O)(=O)c1ccc2ccccc2c1)C(=O)O)c1ccc2c(cnn2CCCNc2ncc[nH]2)c1
10	O=C(NC[C@H](NS(=O)(=O)c1ccc(Cl)c(Cl)c1)C(=O)O)c1ccc2c(cnn2CCCNc2ncc[nH]2)c1
> 1000	Cc1cc(C)c(S(=O)(=O)N[C@@H](CNC(=O)c2ccc3c(cnn3CCCNc3cc[nH]n3)c2)C(=O)O)c(C)c1
300	O=C(N[C@@H](CNC(=O)c1ccc2c(cnn2CCCNc2ccccn2)c1)C(=O)O)OCc1ccccc1
74	O=C(N[C@@H](CNC(=O)c1ccc2c(cnn2CCCNc2ncc[nH]2)c1)C(=O)O)OCc1ccccc1
120	O=C(NC[C@H](NS(=O)(=O)c1ccccc1)C(=O)O)c1ccc2c(cnn2CCCNc2ccccn2)c1
150	CC(=O)Nc1ccc(S(=O)(=O)N[C@@H](CNC(=O)c2ccc3c(cnn3CCCNc3ncc[nH]3)c2)C(=O)O)cc1
13	O=C(NC[C@H](NS(=O)(=O)c1cccc2ccccc12)C(=O)O)c1ccc2c(cnn2CCCNc2ncc[nH]2)c1
600	O=C(NC[C@H](NS(=O)(=O)NCc1ccccc1)C(=O)O)c1ccc2c(cnn2CCCNc2ccccn2)c1
26	COc1ccc(S(=O)(=O)N[C@@H](CNC(=O)c2ccc3c(cnn3CCCNc3ncc[nH]3)c2)C(=O)O)cc1
> 1000	O=C(O)CCNC(=O)c1ccc2c(cnn2CCCNc2ncc[nH]2)c1
44	O=C(NC[C@H](NS(=O)(=O)c1ccccc1)C(=O)O)c1ccc2c(cnn2CCCNc2ncc[nH]2)c1
290	Cc1cc(C)c(S(=O)(=O)N[C@H](CNC(=O)c2ccc3c(cnn3CCCNc3ncc[nH]3)c2)C(=O)O)c(C)c1
> 1000	O=C(NC[C@H](NS(=O)(=O)Cc1ccccc1)C(=O)O)c1ccc2c(cnn2CCCNc2ccccn2)c1
> 1000	O=C(CCc1ccccc1)N[C@@H](CNC(=O)c1ccc2c(cnn2CCCNc2ccccn2)c1)C(=O)O
35	O=C(NC[C@H](NS(=O)(=O)c1ccc(-c2ccccc2)cc1)C(=O)O)c1ccc2c(cnn2CCCNc2ncc[nH]2)c1
2.3	Cc1cc(C)c(S(=O)(=O)N[C@@H](CNC(=O)c2ccc3c(cnn3CCCNc3ncc[nH]3)c2)C(=O)O)c(C)c1
8.5	O=C(NC[C@H](NS(=O)(=O)c1c(Cl)cccc1Cl)C(=O)O)c1ccc2c(cnn2CCCNc2ncc[nH]2)c1
170	O=C(NC[C@H](NS(=O)(=O)Nc1ccccc1)C(=O)O)c1ccc2c(cnn2CCCNc2ccccn2)c1
> 1000	Cc1cc(C)c(NC(=O)[C@H](CC(=O)O)NC(=O)c2ccc3c(cnn3CCCNc3ccccn3)c2)c(C)c1
52	O=C(NC[C@H](NS(=O)(=O)c1ccc(C(F)(F)F)cc1)C(=O)O)c1ccc2c(cnn2CCCNc2ncc[nH]2)c1
56	Cc1cc(C)c(S(=O)(=O)N[C@@H](CNC(=O)c2ccc3c(cnn3CCC(=O)Nc3ncc[nH]3)c2)C(=O)O)c(C)c1

The next lines start with the compound.

Compound	IC50 [nM]
Cc1cc(C)c(S(=O)(=O)N[C@@H](CC(=O)Nc2ccc3c(cnn3CCCNc3ccccn3)c2)C(=O)O)c(C)c1	840
O=C(O)CCNC(=O)c1ccc2c(cnn2CCCNc2ccccn2)c1	> 1000
Cc1cc(C)c(S(=O)(=O)N[C@@H](CN(C)C(=O)c2ccc3c(cnn3CCCNc3ccccn3)c2)C(=O)O)c(C)c1	> 1000
CC(C)(C)c1ccc(S(=O)(=O)N[C@@H](CNC(=O)c2ccc3c(cnn3CCCNc3ncc[nH]3)c2)C(=O)O)cc1	120
O=C(NC[C@H](NS(=O)(=O)c1ccc(Cl)cc1)C(=O)O)c1ccc2c(cnn2CCCNc2ncc[nH]2)c1	10
CC(C)CNS(=O)(=O)N[C@@H](CNC(=O)c1ccc2c(cnn2CCCNc2ccccn2)c1)C(=O)O	> 1000
O=C(NCc1ccccc1)N[C@@H](CNC(=O)c1ccc2c(cnn2CCCNc2ccccn2)c1)C(=O)O	> 1000
O=C(Nc1ccccc1)N[C@@H](CNC(=O)c1ccc2c(cnn2CCCNc2ccccn2)c1)C(=O)O	> 1000
Cc1cc(C)c(NS(=O)(=O)N[C@@H](CNC(=O)c2ccc3c(cnn3CCCNc3ccccn3)c2)C(=O)O)c(C)c1	360
CCCCS(=O)(=O)N[C@@H](CNC(=O)c1ccc2c(cnn2CCCNc2ccccn2)c1)C(=O)O	360
Cc1cc(C)c(S(=O)(=O)NCCNC(=O)c2ccc3c(cnn3CCCNc3ncc[nH]3)c2)c(C)c1	> 1000
Cc1cc(C)c(S(=O)(=O)N[C@@H](CNC(=O)c2ccc3c(cnn3CCCNc3ccccn3)c2)C(=O)O)c(C)c1	48
Cc1cc(-c2ccccc2)cc(C)c1S(=O)(=O)N[C@@H](CNC(=O)c1ccc2c(cnn2CCCNc2ncc[nH]2)c1)C(=O)O	4.9
O=C(O)C[C@H](NC(=O)c1ccc2c(cnn2CCCNc2ccccn2)c1)C(=O)NCCc1ccccc1	> 1000
CC(C)COC(=O)N[C@@H](CNC(=O)c1ccc2c(cnn2CCCNc2ccccn2)c1)C(=O)O	240
Cc1ccc(S(=O)(=O)N[C@@H](CNC(=O)c2ccc3c(cnn3CCCNc3ncc[nH]3)c2)C(=O)O)cc1	16
Cc1cccc(C)c1S(=O)(=O)N[C@@H](CNC(=O)c1ccc2c(cnn2CCCNc2ncc[nH]2)c1)C(=O)O	10

target: T1, Integrin alpha-V/beta-3; test: Inhibition of adhesion of integrin beta-3-transfected HEK293 cells to fibrinogen; format: functional, cell-based; method in brief: as §1

IC50 [nM]	Compound
28	Cc1cc(C)c(S(=O)(=O)N[C@@H](CNC(=O)c2ccc3c(cnn3CCCNC3=NCCCN3)c2)C(=O)O)c(C)c1
70	Cc1cc(C)c(S(=O)(=O)N[C@@H](CNC(=O)c2ccc3c(cnn3CCCNC3=NCCN3)c2)C(=O)O)c(C)c1

target: T1, Integrin alpha-V/beta-3; test: Inhibitory activity against beta-3-transfected 293 cells using alphaV-beta3 antagonism assay; format: functional, cell-based, HEK293; method in brief: as §1

IC50 [nM]	Compound
25	Cc1cc(C)c(S(=O)(=O)N[C@@H](CNC(=O)c2cccc3c2cnn3CCCNc2ncc[nH]2)C(=O)O)c(C)c1
> 1000	O=C(N[C@H](CNC(=O)c1ccc2cnn(CCCNC3=NCCN3)c2c1)C(=O)O)OCc1ccccc1
> 1000	O=C(N[C@@H](CNC(=O)c1ccc2c(cnn2CCCCNC2=NCCN2)c1)C(=O)O)OCc1ccccc1
> 1000	O=C(N[C@H](CNC(=O)c1ccc2cn(CCCNC3=NCCN3)nc2c1)C(=O)O)OCc1ccccc1
460	O=C(N[C@@H](CNC(=O)c1ccc2c(cnn2CCCNC2=NCCN2)c1)C(=O)O)OCc1ccccc1

Continued, compound first:

Compound	IC50 [nM]
O=C(N[C@@H](CNC(=O)c1ccc2c(cnn2CCNC2=NCCN2)c1)C(=O)O)OCc1ccccc1	> 1000
O=C(N[C@@H](CNC(=O)c1ccc2nn(CCCNC3=NCCN3)cc2c1)C(=O)O)OCc1ccccc1	> 1000
O=C(N[C@@H](CNC(=O)c1cccc2c1cnn2CCCNC1=NCCN1)C(=O)O)OCc1ccccc1	> 1000
